Each block holds one compound with its values, some of them ahead of it. Calls of active or inactive are those of the source. The calls are words filed in the database; no cut-off is given here.
Columns and labels:
[1] = system: Serum; test: Drug uptake in triglyceride rich lipoprotein fraction of human serum from human donors with triglyceride levels ( 300-500 and >750 mg/dL) by LC-MS/MS method; format: ADME, cell-free
Summary of the method: (§1)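 Pooled unfasted human serum (mean TG 122, 347 or 958 mg/dL) spiked with inhibitor to 500 ng/mL, 37 °C, 1 h. NaBr density-gradient ultracentrifugation, 18.5 h at 15 °C. Acetonitrile precipitation, glyburide internal standard, LC-MS/MS in duplicate. Result given as % of total across pools.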

[2] = system: Syrian golden hamster; test: Reduction in LDL cholesterol level in Syrian hamster plasma at 0.3 and 10 mg/kg, po dosed once daily for 2 weeks and measured 24 hrs post last dose by HPLC size exclusion chromatography method; format: functional, organism-based; details: Mesocricetus auratus
Summary of the method: (§2)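 Chow-fed hamsters gavaged once daily in the morning for 2 weeks (0.3, 1, 3, 10 mg/kg; vehicle 10 mL/kg). Blood is drawn from the abdominal vein under isoflurane 24 h post last dose, after a 16 h fast. Lipoprotein cholesterol is measured by Superose 6 HPLC with online enzymatic detection at 580 nm, standardized to control plasma. Mean ± SEM, n=6, Dunnett test.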

[3] = system: Serum; test: Drug uptake in HDL fraction of human serum from human donors with normal triglyceride levels (<150 mg/dL) by LC-MS/MS method; format: ADME, cell-free; summary of the method: as §1
[4] = system: NCI-H295R; test: Toxicty in human NCI-H295R cells assessed as increase in aldosterone levels at 0.1 to 10000 nM after 24 hrs by scintillation proximity assay; format: toxicity, cell-based; details: 10 µM
[5] = system: Serum; test: Drug uptake in lipoprotein deficient serum fraction of human serum from human donors with normal triglyceride levels (<150 mg/dL) by LC-MS/MS method; format: ADME, cell-free; summary of the method: as §1
[6] = system: Hamster; test: Increase in HDL cholesterol levels in hamster plasma by HPLC size exclusion chromatography method relative to control; format: functional; details: Cricetinae; summary of the method: as §2
[7] = target: T1, Cholesteryl ester transfer protein (Homo sapiens) (UniProt P11597); test: Inhibition of CETP activity in human serum at upto 1200 mg/dl serum triglyceride concentration by LC-MS/MS method; details: in the assay text read “fluorescence method” for “LC-MS/MS method”
T1 sequence (whole entry): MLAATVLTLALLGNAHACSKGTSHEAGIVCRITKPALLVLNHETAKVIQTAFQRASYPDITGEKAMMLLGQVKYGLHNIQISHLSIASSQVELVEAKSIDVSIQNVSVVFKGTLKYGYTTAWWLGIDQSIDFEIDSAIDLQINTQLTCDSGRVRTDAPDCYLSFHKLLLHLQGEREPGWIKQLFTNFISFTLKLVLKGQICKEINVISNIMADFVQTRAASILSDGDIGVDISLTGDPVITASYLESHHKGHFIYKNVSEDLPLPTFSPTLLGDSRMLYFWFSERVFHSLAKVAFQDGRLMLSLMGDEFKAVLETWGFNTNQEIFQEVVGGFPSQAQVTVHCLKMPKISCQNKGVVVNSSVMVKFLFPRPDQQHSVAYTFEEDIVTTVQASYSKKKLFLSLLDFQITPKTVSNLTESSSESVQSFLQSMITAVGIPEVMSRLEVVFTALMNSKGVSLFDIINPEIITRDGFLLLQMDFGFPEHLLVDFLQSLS
Summary of the method: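 Three human serum pools of differing triglyceride level. IC50 values are the mean of two replicates per pool.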

[8] = system: Syrian golden hamster; test: Increase in HDL cholesterol level in Syrian hamster plasma at 0.3 and 10 mg/kg, po dosed once daily for 2 weeks and measured 24 hrs post last dose by HPLC size exclusion chromatography method relative to control; format: functional, organism-based; details: Mesocricetus auratus; summary of the method: as §2
[9] = Drug uptake in Syrian hamster plasma at 10 mg/kg, po dosed once daily for 14 days measured 24 hrs post last dose by LC-MS/MS method; format: ADME, organism-based, Mesocricetus auratus; details: in vivo
Summary of the method: (§3)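 Chow-fed hamsters dosed orally once daily for 14 days. Blood and ~100 mg adipose, adrenal and liver samples are taken 24 h after the final dose. Tissues are flash-frozen and stored at −80 °C. Total drug concentrations are measured by LC-MS/MS. Mean ± SEM, seven animals per group.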

[10] = system: Serum; test: Drug uptake in LDL fraction of human serum from human donors with normal triglyceride levels (<150 mg/dL) by LC-MS/MS method; format: ADME, cell-free; summary of the method: as §1
[11] = system: Syrian golden hamster; test: Inhibition of CETP in Syrian hamster blood at 3 and 10 mg/kg, po dosed once daily for 2 weeks and measured 24 hrs post last dose; format: functional, organism-based; details: Mesocricetus auratus
[12] = 1-Octanol-phosphate buffered saline partition coefficient, log D of compound at […] by tandem mass spectrometry method; format: physicochemical
[13] = Drug uptake in Syrian hamster adrenal tissue at 10 mg/kg, po dosed once daily for 14 days measured 24 hrs post last dose by LC-MS/MS method; format: ADME, organism-based, Mesocricetus auratus, Adrenal gland; details: in vivo; summary of the method: as §3
[14] = Drug uptake in Syrian hamster adipose tissue at 10 mg/kg, po dosed once daily for 14 days measured 24 hrs post last dose by LC-MS/MS method; format: ADME, organism-based, Mesocricetus auratus; details: in vivo; summary of the method: as §3
[15] = system: Hamster; test: Ex vivo inhibition of CETP activity in hamster hypertriglyceridemia model treated with 100 mg/kg, iv Triton WR-1339 dosed 5 hrs post compound dose measured every 15 mins for 120 mins by fluorescence method; format: functional, organism-based; details: Cricetinae
Summary of the method: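 Chow-fed hamsters given a single gavage dose of compound or vehicle. Triton WR-1339 (100 mg/kg) or saline is given iv 5 h later, and plasma is taken 3 h after that. Plasma (final 80%) is mixed with fluorescent donor in 50 mM Tris-HCl pH 7.4, 150 mM NaCl, 2 mM EDTA. Ex/em 485/535 nm, read every 15 min for 120 min at 37 °C. Activity is the 30–90 min slope. Five animals per group.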

[16] = system: Syrian golden hamster; test: Reduction in LDL cholesterol level in Syrian hamster plasma at 0.3 and 10 mg/kg, po dosed once daily for 2 weeks and measured 24 hrs post last dose by HPLC size exclusion chromatography method relative to control; format: functional, organism-based; details: Mesocricetus auratus; summary of the method: as §2
[17] = system: Serum; test: Drug uptake in triglyceride rich lipoprotein fraction of human serum from human donors with normal triglyceride levels (<150 mg/dL) by LC-MS/MS method; format: ADME, cell-free; summary of the method: as §1
[18] = target: T2, Cholesteryl ester transfer protein (Homo sapiens, UniProt P11597); test: Inhibition of CETP in human plasma measured every 30 mins for 120 mins by fluorescence method
T2 sequence (P11597 whole entry): T1 sequence (whole entry)
Summary of the method: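 Pooled EDTA plasma from healthy male donors (final 50%) with compound in DMSO (final 1%). The reaction is started with fluorescent donor solution. Activity is the 30–90 min slope. IC50 is fitted to duplicate wells by a logistic equation.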

[19] = target: T3, Cytochrome P450 3A4 (Homo sapiens, UniProt P08684); test: Inhibition of CYP3A4 (unknown origin) in the presence of testosterone; format: ADME
[20] = target: Cytochrome P450 2C9 (Homo sapiens, UniProt P11712); test: Inhibition of CYP2C9 (unknown origin); format: ADME
[21] = Clearance in Sprague-Dawley rat plasma at 1 mg/kg, iv or 3 mg/kg, po by LC-ESI-MS/MS analysis; format: ADME, organism-based
Summary of the method: (§4)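 Conscious 7-week-old male Sprague-Dawley rats on standard diet with free water. Dosing is 1 mg/kg iv bolus in N-methylpyrrolidin-2-one/PEG 200, or 3 mg/kg oral suspension in 0.5% aqueous methylcellulose. Blood is sampled at various time points after administration.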

[22] = Half life in Sprague-Dawley rat at 1 mg/kg, iv or 3 mg/kg, po by LC-ESI-MS/MS analysis; format: ADME, organism-based; details: in vivo; summary of the method: as §4
[23] = AUC (infinity) in Sprague-Dawley rat at 1 mg/kg, iv or 3 mg/kg, po by LC-ESI-MS/MS analysis; format: ADME, organism-based; details: in vivo; summary of the method: as §4
[24] = target: T3, Cytochrome P450 3A4; test: Inhibition of CYP3A4 (unknown origin) in the presence of midozolam; format: ADME
[25] = Oral bioavailability in Sprague-Dawley rat at 3 mg/kg by LC-ESI-MS/MS analysis; format: ADME, organism-based; details: in vivo; summary of the method: as §4
[26] = Volume of distribution in Sprague-Dawley rat at 1 mg/kg, iv or 3 mg/kg, po by LC-ESI-MS/MS analysis; format: ADME, organism-based; details: in vivo; summary of the method: as §4
[27] = target: Cytochrome P450 2D6 (Homo sapiens, UniProt P10635); test: Inhibition of CYP2D6 (unknown origin); format: ADME
Sequence of Cytochrome P450 2D6 (P10635 whole entry): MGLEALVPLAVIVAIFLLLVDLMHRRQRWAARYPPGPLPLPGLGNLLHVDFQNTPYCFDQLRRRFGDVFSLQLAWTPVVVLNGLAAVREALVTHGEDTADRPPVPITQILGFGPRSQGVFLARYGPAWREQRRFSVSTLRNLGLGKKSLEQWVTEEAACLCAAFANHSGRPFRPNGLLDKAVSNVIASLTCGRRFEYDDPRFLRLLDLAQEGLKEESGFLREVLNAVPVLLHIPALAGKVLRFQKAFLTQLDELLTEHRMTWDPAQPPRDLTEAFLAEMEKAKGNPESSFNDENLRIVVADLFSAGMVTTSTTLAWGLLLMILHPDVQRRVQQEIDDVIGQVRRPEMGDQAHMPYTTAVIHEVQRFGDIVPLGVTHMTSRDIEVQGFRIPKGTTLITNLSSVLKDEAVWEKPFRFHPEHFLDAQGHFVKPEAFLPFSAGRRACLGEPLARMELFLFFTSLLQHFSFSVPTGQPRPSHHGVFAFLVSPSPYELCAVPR

T3 sequence (P08684 whole entry): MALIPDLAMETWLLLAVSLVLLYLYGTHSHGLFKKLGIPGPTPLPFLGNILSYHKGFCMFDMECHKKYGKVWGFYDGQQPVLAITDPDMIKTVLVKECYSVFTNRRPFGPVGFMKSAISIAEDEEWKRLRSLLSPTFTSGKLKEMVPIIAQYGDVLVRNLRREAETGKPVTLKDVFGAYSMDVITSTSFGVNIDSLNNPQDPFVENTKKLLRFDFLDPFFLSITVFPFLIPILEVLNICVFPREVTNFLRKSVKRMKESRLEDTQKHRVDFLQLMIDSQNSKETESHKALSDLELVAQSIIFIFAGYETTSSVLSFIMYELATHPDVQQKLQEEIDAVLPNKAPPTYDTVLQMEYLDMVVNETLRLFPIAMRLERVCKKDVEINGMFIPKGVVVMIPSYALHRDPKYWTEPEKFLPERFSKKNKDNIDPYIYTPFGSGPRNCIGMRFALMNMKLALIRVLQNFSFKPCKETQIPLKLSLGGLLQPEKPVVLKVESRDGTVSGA
Sequence of Cytochrome P450 2C9 (P11712 whole entry): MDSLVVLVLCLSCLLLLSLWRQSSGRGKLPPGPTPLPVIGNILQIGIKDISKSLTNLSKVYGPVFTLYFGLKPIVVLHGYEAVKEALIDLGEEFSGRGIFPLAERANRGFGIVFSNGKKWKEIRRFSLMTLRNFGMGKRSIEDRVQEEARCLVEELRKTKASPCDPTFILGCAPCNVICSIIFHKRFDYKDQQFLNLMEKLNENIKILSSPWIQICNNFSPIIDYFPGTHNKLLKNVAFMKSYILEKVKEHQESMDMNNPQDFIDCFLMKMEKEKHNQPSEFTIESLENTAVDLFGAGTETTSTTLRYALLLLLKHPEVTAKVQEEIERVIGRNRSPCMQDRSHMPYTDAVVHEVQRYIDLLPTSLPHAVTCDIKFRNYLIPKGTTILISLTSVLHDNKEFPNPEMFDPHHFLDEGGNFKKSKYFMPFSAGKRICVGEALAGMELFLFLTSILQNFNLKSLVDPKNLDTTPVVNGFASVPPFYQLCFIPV

SMILES: COc1cc(F)c(C(C)C)cc1-c1ccc(C(F)(F)F)cc1CN1C(=O)O[C@H](c2cc(C(F)(F)F)cc(C(F)(F)F)c2)[C@@H]1C [ANACETRAPIB]
- Drug uptake [1]: Active
- Activity [2]: Dose-dependent effect
- Drug uptake [3]: Active
- Activity [4]: Non-Toxic
- Drug uptake [5]: Active
- Activity [6]: Dose-dependent effect
- inhibition [7]: inactive
- Activity [8]: Dose-dependent effect
- Drug uptake [9]: Not Active
- Drug uptake [10]: Active
- inhibition [11]: Active
- logD [12]: > 5.9
- Drug uptake [13]: Active
- Drug uptake [14]: Active
- inhibition [15]: inactive
- Activity [16]: Active
- Drug uptake [17]: Active

SMILES: CCCC(=O)N1[C@H](CC)C[C@H](N(Cc2cc(C(F)(F)F)cc(C(F)(F)F)c2)c2ncc(Br)cn2)C[C@@H]1Cc1ccccc1 (racemic)
- IC50 [18]: 510 nM

SMILES: Cc1cc(C)c2c(c1)[C@@H](N(Cc1cc(C(F)(F)F)cc(C(F)(F)F)c1)c1nnn(C)n1)CCCN2C[C@H]1CC[C@H](C(=O)O)CC1 [EVACETRAPIB]
- logD [12]: 5.7
- IC50 [18]: 110 nM

SMILES: CCC(CC)CC1(C(=O)Nc2ccccc2SC(=O)C(C)C)CCCCC1 [DALCETRAPIB]
- logD [12]: > 6
- IC50 [18]: 4100 nM

SMILES: CC[C@@H]1C[C@H](N(Cc2cc(OC)cc(C(F)(F)F)c2)c2ncc(Br)cn2)C[C@H](Cc2ccccc2)N1C(=O)OC(C)(C)C (racemic)
- IC50 [18]: > 10000 nM

SMILES: CC[C@@H]1C[C@H](N(Cc2cc(C(F)(F)F)cc(C(F)(F)F)c2)c2ncc(N3CCOCC3)cn2)C[C@H](CC)N1C(=O)O[C@H]1CC[C@H](C(=O)O)CC1
- IC50 [19]: > 50 µM
- IC50 [20]: > 50 µM
- clearance [21]: 1.5 mL/min/kg
- half-life [22]: 336 min
- AUC(0-inf) [23]: 28.5 µM·h
- IC50 [24]: 25 µM
- bioavailability [25]: 58%
- Vd [26]: 0.67 L/kg
- IC50 [27]: > 50 µM
- IC50 [18]: 150 nM

The next lines start with the values.

- IC50 [18]: 77 nM
SMILES: CC[C@@H]1C[C@H](N(Cc2cc(C(F)(F)F)cc(C(F)(F)F)c2)c2ncc(Br)cn2)C[C@H](Cc2ccccc2)N1C(=O)OC(C)(C)C

- IC50 [18]: 71 nM
SMILES: CC[C@@H]1C[C@H](N(Cc2cc(C(F)(F)F)cc(C(F)(F)F)c2)c2ncc(OC)cn2)C[C@H](Cc2ccccc2)N1C(=O)OC(C)(C)C (racemic)

- IC50 [19]: > 50 µM
- IC50 [20]: 6.6 µM
- clearance [21]: 10 mL/min/kg
- half-life [22]: 276 min
- AUC(0-inf) [23]: 2.75 µM·h
- IC50 [24]: 2.2 µM
- bioavailability [25]: 35%
- Vd [26]: 2.35 L/kg
- IC50 [27]: > 30 µM
- IC50 [18]: 60 nM
SMILES: CC[C@@H]1C[C@H](N(Cc2cc(C(F)(F)F)cc(C(F)(F)F)c2)c2ncc(N3CCOCC3)cn2)C[C@H](CC)N1C(=O)OC(C)C

Source: ChEMBL document CHEMBL4028876, “Discovery of a Novel Piperidine-Based Inhibitor of Cholesteryl Ester Transfer Protein (CETP) That Retains Activity in Hypertriglyceridemic Plasma” (J Med Chem, 2017)
